This passage reports IC50, Activity and inhibition results from ChEMBL document CHEMBL1157797, “The alternative medicine pawpaw and its acetogenin constituents suppress tumor angiogenesis via the HIF-1/VEGF pathway” (J Nat Prod, 2010).

Series [1] concerns the target T1, Hypoxia inducible factors; HIF-1-alpha, HIF-2-alpha (Homo sapiens, UniProt Q16665+Q99814). In words: Inhibition of hypoxia-induced HIF1 activation in human T47D cells in presence of 1% O2 by HRE3-TK-luc reporter assay. Type of series: cell-based. The gist of the method: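 T47D cells carrying the pHRE3-TK-Luc reporter, made hypoxic at 1% O2. HIF-1 activation read as luciferase signal over a concentration range, giving IC50. Data are means ± SEM, n = 3.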
A general note: Reporter assays use an easily measured gene product as a stand-in for the process of interest.

Series [2] relates to PC-3. Briefly: Cytotoxicity against human PC3 cells assessed as suppression of cell proliferation under normoxic condition after 48 hrs relative to control. Type of series: functional, cell-based. In a few lines: (§1)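 Four human tumour lines (T47D, MDA-MB-231, PC-3, DU-145) exposed to acetogenins (1 to 100 nM, half-log steps) or crude extract (0.01 to 1 μg/mL, half-log steps) for 48 h, either normoxic (95% air) or hypoxic (1% O2). Proliferation/viability expressed relative to untreated control. Final solvent below 0.5% (v/v).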

In series [3] the test system is HUVEC. In words: Inhibition of VEGF-induced angiogenesis in HUVEC cells at 0.1 uM by tube formation assay. Type of series: functional, cell-based. The following applies: Homo sapiens.
Series [4] has as its system PC-3. Briefly: Cytotoxicity against human PC3 cells assessed as suppression of cell proliferation under normoxic condition at 100 nM after 6 days relative to control. Type of series: functional.
In series [5] the test system is T47D. Briefly: Inhibition of mitochondrial respiratory chain complex in human T47D cells assessed as decrease in oxygen consumption in presence of rotenone and succinate complex 1 substrate. Type of series: functional, cell-based. The gist of the method:
(§2)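 Oxygen consumption measured in T47D cells permeabilized with digitonin (30 μM). Complex I respiration started with malate plus pyruvate. Rotenone was added as complex I blocker, then succinate (complex II substrate). Antimycin A was added to block complex III, then TMPD plus ascorbate (complex IV substrates) to restart respiration. Sample added at 0.3 μM.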

Series [6] concerns T47D. In words: Cytotoxicity against human T47D cells assessed as suppression of cell proliferation under normoxic condition after 48 hrs relative to control. Type of series: functional, cell-based. The gist of the method:
as §1

Series [7] deals with T47D. In words: Inhibition of normoxic human T47D cells at 0.1 uM by tube formation assay. Type of series: functional, cell-based. The gist of the method: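 Conditioned media from T47D cells (normoxic, hypoxic, or hypoxic plus treatment) applied to HUVEC on Matrigel. Tube length and branching points quantified in three random fields, expressed as % of the normoxic-cell medium, mean ± SD.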

Series [8] relates to MDA-MB-231. In words: Cytotoxicity against human MDA-MB-231 cells assessed as suppression of cell proliferation under normoxic condition after 48 hrs relative to control. Type of series: functional, cell-based. In a few lines: as §1
For series [9], the system named is PC-3. Briefly: Cytotoxicity against human PC3 cells assessed as suppression of cell proliferation under hypoxic condition after 48 hrs relative to control. Type of series: functional, cell-based. In a few lines:
as §1

The subject of series [10] is T47D. In words: Inhibition of hypoxia-induced HIF1alpha protein accumulation in nucleus of human T47D cells by Western blot analysis. Type of series: functional, cell-based. In a few lines: (§3)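 T47D cells exposed to hypoxia (1% O2, 4 h) with or without treatment. Nuclear extracts prepared and probed for HIF-1α and HIF-1β by Western blot.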
On the technique in general: A western blot detects proteins with antibodies after separation by electrophoresis.

The subject of series [11] is MDA-MB-231. Briefly: Cytotoxicity against human MDA-MB-231 cells assessed as suppression of cell proliferation under hypoxic condition after 48 hrs relative to control. Type of series: functional, cell-based. The gist of the method:
as §1

Series [12] concerns T47D. In words: Cytotoxicity against human T47D cells assessed as suppression of cell proliferation under normoxic condition at 10 nM after 6 days relative to control. Type of series: functional.
In series [13] the test system is T47D. In words: Inhibition of mitochondrial respiratory chain complex in human T47D cells assessed as decrease in oxygen consumption in presence of TMPD and ascorbate complex 4 substrate. Type of series: functional, cell-based. The gist of the method:
as §2

Series [14] relates to T47D. In words: Inhibition of hypoxia-induced HIF1beta protein accumulation in nucleus of human T47D cells by Western blot analysis. Type of series: functional, cell-based. In a few lines: as §3
Series [15] relates to T47D. In words: Inhibition of mitochondrial respiratory chain complex 3 in human T47D cells assessed as decrease in oxygen consumption at 0.3 uM. Type of series: functional, cell-based. In a few lines: as §2
In series [16] the test system is DU-145. In words: Cytotoxicity against human DU145 cells assessed as suppression of cell proliferation under normoxic condition at 100 nM after 6 days relative to control. Type of series: functional.
Series [17] relates to T47D. Briefly: Inhibition of mitochondrial respiratory chain complex 2 in human T47D cells assessed as decrease in oxygen consumption at 0.3 uM. Type of series: functional, cell-based. In a few lines: as §2
Series [18] has as its system T47D. In words: Inhibition of ATP in human T47D cells under hypoxia for 16 hrs at 0.1 to 0.3 uM. Type of series: functional, cell-based.
For series [19], the system named is T47D. In words: Inhibition of mitochondrial respiratory chain complex 4 in human T47D cells assessed as decrease in oxygen consumption at 0.3 uM. Type of series: functional, cell-based. The gist of the method: as §2
The test system of series [20] is T47D. In words: Cytotoxicity against human T47D cells assessed as suppression of cell proliferation under hypoxic condition after 48 hrs relative to control. Type of series: functional, cell-based. The gist of the method:
as §1

The subject of series [21] is DU-145. In words: Cytotoxicity against human DU145 cells assessed as suppression of cell proliferation under hypoxic condition after 48 hrs relative to control. Type of series: functional, cell-based. In a few lines:
as §1

Series [22] concerns the target T1, Hypoxia inducible factors; HIF-1-alpha, HIF-2-alpha. In words: Inhibition of chemical hypoxia-induced HIF1 activation in human T47D cells in presence of 1, 10-phenanthrolin by HRE3-TK-luc reporter assay. Type of series: cell-based.
Series [23] concerns DU-145. In words: Cytotoxicity against human DU145 cells assessed as suppression of cell proliferation under normoxic condition after 48 hrs relative to control. Type of series: functional, cell-based. The gist of the method: as §1
In series [24] the test system is MDA-MB-231. Briefly: Cytotoxicity against human MDA-MB-231 cells assessed as suppression of cell proliferation under normoxic condition at 100 nM after 6 days relative to control. Type of series: functional.
Series [25] has as its system T47D. Briefly: Inhibition of hypoxia-induced GLUT1 mRNA expression in human T47D cells at 0.1 uM in presence of 1% O2 for 16 hrs by RT-PCR. Type of series: functional. The gist of the method: (§4)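 T47D cells treated under hypoxia (1% O2, 16 h). GLUT-1 or VEGF mRNA measured by quantitative real-time RT-PCR and normalised to 18S rRNA. Reported relative to the normoxic control, mean ± SD, n = 3.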

The target of series [26] is T1, Hypoxia inducible factors; HIF-1-alpha, HIF-2-alpha. Briefly: Inhibition of hypoxia-induced HIF1 activation in human PC3 cells by HRE3-TK-luc reporter assay. Type of series: cell-based. The following applies: PC-3, concentration not given here. In a few lines: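 HIF-1 activation in PC-3 cells induced by hypoxia (1% O2) and read with the pHRE3-TK-Luc luciferase reporter. Concentration-response, IC50/EC50 derived. Data are means ± SEM, n = 3.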

Series [27] concerns T47D. Briefly: Inhibition of mitochondrial respiratory chain complex in human T47D cells assessed as decrease in oxygen consumption in presence of antimycin A complex 3 inhibitor. Type of series: functional, cell-based. In a few lines: as §2
For series [28], the system named is T47D. Briefly: Inhibition of hypoxia-induced VEGF protein expression in human T47D cells at 0.03 to 0.1 uM in presence of 1% O2. Type of series: functional, cell-based. The gist of the method:
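T47D cells exposed to hypoxia with test agent. Secreted VEGF protein in the conditioned medium measured by ELISA and normalised to cellular protein. Mean + SD, n = 3; p values compared with the hypoxia-induced sample.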

The subject of series [29] is T47D. Briefly: Inhibition of mitochondrial respiratory chain complex 1 in human T47D cells assessed as decrease in oxygen consumption. Type of series: functional, cell-based. The gist of the method: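 Oxygen consumption measured in T47D cells; mean ± SD of three independent experiments. For complex I, cells were permeabilised with digitonin (30 μM) and respiration started with malate plus pyruvate. Follow-up additions: succinate (complex II substrate), antimycin A, and TMPD/ascorbate to test complexes II–IV.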

Series [30] deals with T47D. In words: Inhibition of hypoxia-induced VEGF mRNA expression in human T47D cells at 0.1 uM in presence of 1% O2 for 16 hrs by RT-PCR. Type of series: functional. In a few lines:
as §4

In series [31] the test system is HUVEC. Briefly: Cytotoxicity against HUVEC cells. Type of series: cell-based. The following applies: human.
The test system of series [32] is T47D. Briefly: Inhibition of hypoxia-induced HIF1beta protein subcellular localization in human T47D cells at 0.3 uM by immunofluorescence based assay. Type of series: functional, cell-based.

Active and inactive are the calls of the source. The rule behind the calls is not given here.

One may read the IC50 as the concentration that inhibits the measured activity by half. One may read the inhibition as the change of the read-out against control, counted positive when it falls. In the case of `CCCCCCCCCCCC[C@@H](O)[C@H]1CC[C@H]([C@H]2CC[C@H]([C@H](O)CCC(O)CCCCCC(O)CC3=CC(C)OC3=O)O2)O1` (stereo not given in full), the IC50 in series [1] was 12 nM; in [22], more than 1000 nM. For the same compound, the result in series [2], in series [6], in series [8], in series [9], in [11] and in series [20] was inactive. For the same compound, the result in series [21] and in [23] was inactive. Also, the inhibition entry in series [3], in series [28] and in [32] was “Active” in each case. The Activity is less than 30% in [4]; 50% in series [12]; less than 30% in [16]; less than 30% in series [24]; “Non-toxic” in series [31]. In addition, the inhibition entry in series [5], in series [7], in series [13], in [14], in series [15] and in series [17] was “inactive” in each case. In addition, the inhibition entry in series [18], in [19] and in series [27] was “inactive” throughout. The inhibition result in [10] is “Dose-dependent effect”; in series [26] it was 50%; in [29], “Dose-dependent effect”. For the same compound, the inhibition at 0.1 µM was 80% in series [25] and 62% in [30].

Consider `C=C(C)[C@H]1Cc2c(ccc3c2O[C@@H]2COc4cc(OC)c(OC)cc4[C@@H]2C3=O)O1`, for which the inhibition entry in series [29] was “Dose-dependent effect”.

Consider `CCCCCCCCCCCC[C@@H](O)[C@H]1CC[C@H]([C@H](O)CCCC[C@H](O)CCCCC[C@@H](O)CC2=CC(C)OC2=O)O1` (stereo in doubt; 2), for which the result in series [2], in series [6], in series [8], in [9], in series [11] and in series [20] was inactive. For the same compound, the outcome in [21] and in series [23] was inactive. The inhibition entry in [3], in [28] and in series [32] was “Active” throughout. Moreover, the inhibition result in [7], in series [14] and in [18] was “inactive” throughout. Besides, the inhibition entry in [10] is “Dose-dependent effect”; in [26] it was 50%; in [29], “Dose-dependent effect”.

For the compound `CCCCCCCCCCCC[C@@H](O)[C@H]1CC[C@H]([C@H](O)CCCC[C@H](O)CCCCC[C@@H](O)CC2=CC(C)OC2=O)O1` (stereo in doubt; 2) [ANNONACIN], the values for the IC50 in [1] and in series [22] were 13 nM and more than 1000 nM, respectively. In addition, the inhibition at 0.1 µM is 72% in [25] and 64% in series [30]. Further, in series [31], the Activity entry is reported as “Non-toxic”.

`CCCCCCCCCCCC[C@@H](O)[C@H]1CC[C@H]([C@H](O)CCCC[C@H](O)CCCCC[C@@H](O)CC2=CC(C)OC2=O)O1` (stereo in doubt; 3): the result in series [2], in [6], in series [8], in series [9], in [11] and in series [20] was inactive. For the same compound, the outcome in [21] and in series [23] was inactive. Besides, in series [18], the inhibition result was “inactive”. Also, in [26], the inhibition was found to be 50%.

As for `CCCCCCCCCCCC[C@@H](O)[C@H]1CC[C@H]([C@H](O)CCCC[C@H](O)CCCCC[C@@H](O)CC2=CC(C)OC2=O)O1` (stereo in doubt; 3) [ANNONACIN], the Activity in series [4] is less than 30%; in series [12] it was 50%; in series [16], less than 30%; in [24], less than 30%. Moreover, the 50% inhibitory concentration (IC50) in series [22] was more than 1000 nM.
